Legend:
[1] = tested on: U-937; test: Antiproliferative activity against human U937 cells assessed as incorporation of [3H]thymidine into DNA after 72 hrs by beta-plate counting analysis
[2] = biological target: Cyclin-dependent kinase 1/cyclin B1 (Homo sapiens, UniProt P06493); test: Inhibition of CDK1/cyclin B (unknown origin) using histone H1 as substrate after 60 mins by scintillation counting analysis in presence of [r-33P]ATP; format: protein-complex assay
[3] = biological target: Cyclin-dependent kinase 4 (Homo sapiens, UniProt P11802); test: Inhibition of CDK4 in human COLO205 cells assessed as inhibition of Rb phosphorylation at Ser780 after 24 hrs
[4] = biological target: T1, Receptor-type tyrosine-protein kinase FLT3 (Homo sapiens, UniProt P36888); test: Binding affinity to wild type FLT3 (unknown origin)
T1 sequence (P36888 whole entry): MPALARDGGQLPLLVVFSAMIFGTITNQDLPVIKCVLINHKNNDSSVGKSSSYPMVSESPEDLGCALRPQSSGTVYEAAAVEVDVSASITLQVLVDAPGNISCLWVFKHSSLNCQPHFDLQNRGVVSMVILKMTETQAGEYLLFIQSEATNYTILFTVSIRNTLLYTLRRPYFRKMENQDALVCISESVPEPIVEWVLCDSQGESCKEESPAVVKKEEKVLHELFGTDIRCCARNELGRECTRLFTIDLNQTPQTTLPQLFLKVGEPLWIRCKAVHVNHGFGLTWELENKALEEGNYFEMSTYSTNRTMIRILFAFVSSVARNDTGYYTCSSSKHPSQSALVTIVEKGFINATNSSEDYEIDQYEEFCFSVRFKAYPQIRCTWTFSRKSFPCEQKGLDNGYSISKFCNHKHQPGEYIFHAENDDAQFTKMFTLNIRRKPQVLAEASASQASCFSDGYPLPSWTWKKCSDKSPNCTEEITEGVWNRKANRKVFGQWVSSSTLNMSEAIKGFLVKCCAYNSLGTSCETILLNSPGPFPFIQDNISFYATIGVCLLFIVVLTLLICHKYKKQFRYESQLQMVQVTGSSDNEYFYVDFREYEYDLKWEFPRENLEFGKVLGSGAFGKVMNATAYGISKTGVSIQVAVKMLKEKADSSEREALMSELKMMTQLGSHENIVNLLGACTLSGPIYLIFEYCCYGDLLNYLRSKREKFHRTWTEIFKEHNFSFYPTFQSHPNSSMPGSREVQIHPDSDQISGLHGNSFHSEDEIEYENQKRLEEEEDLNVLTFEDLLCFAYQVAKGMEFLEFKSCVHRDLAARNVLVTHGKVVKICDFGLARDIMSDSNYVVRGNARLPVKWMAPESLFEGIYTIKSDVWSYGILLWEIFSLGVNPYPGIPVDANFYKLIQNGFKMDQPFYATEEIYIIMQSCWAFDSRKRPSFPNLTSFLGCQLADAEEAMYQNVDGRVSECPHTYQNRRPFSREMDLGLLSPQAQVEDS

[5] = Elimination half-life in iv dosed dog; format: ADME, organism-based, Canis lupus familiaris; conditions: in vivo, read-out: beta t1/2 (converted)
Method in brief: (§1)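 Intravenous and oral (gavage, solution) PK in rat, dog and cynomolgus monkey. The rat vehicle for both routes was water/acetate/tween at pH 4, 96/3/1 (v/v/v). Dog and monkey iv doses used 40% PG aqueous solution at pH 2, and their oral doses used 20% captisol aqueous solution.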

[6] = tested on: MOLM-13; test: Induction of apoptosis in human MOLM13 cells harboring FLT3 ITD mutant at 1 uM after 48 hrs by Annexin V/Sytox Green staining based flow cytometry; format: functional
Method in brief: (§2)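 MOLM13, sorafenib-resistant MOLM13 and U937 cells were each exposed to compound at 1 μM for 48 h. Cells were then stained with Annexin V/Sytox Green and analysed by flow cytometry. Readout is apoptotic cells as a percentage of all cells analysed.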

[7] = biological target: Receptor-type tyrosine-protein kinase FLT3 (Homo sapiens, UniProt P36888, K663Q); test: Binding affinity to FLT3 K663Q mutant (unknown origin)
[8] = biological target: T2, Receptor-type tyrosine-protein kinase FLT3 (Homo sapiens, UniProt P36888, ITD); test: Binding affinity to FLT3 ITD mutant (unknown origin)
[9] = Elimination half-life in iv dosed cynomolgus monkey; format: ADME, organism-based, Macaca fascicularis; conditions: in vivo, read-out: beta t1/2 (converted); method in brief: as §1
[10] = tested on: MOLM-13; test: Antiproliferative activity against human MOLM13 cells harboring FLT3 ITD mutant assessed as incorporation of [3H]thymidine into DNA after […] by beta-plate counting analysis; format: functional, cell-based
[11] = Oral bioavailability in dog; format: ADME, organism-based, Canis lupus familiaris; conditions: in vivo; method in brief: as §1
[12] = tested on: U-937; test: Induction of apoptosis in human U937 cells harboring wild type FLT3 at 1 uM after 48 hrs by Annexin V/Sytox Green staining based flow cytometry; format: functional; method in brief: as §2
[13] = tested on: MOLM-13; test: Induction of apoptosis in sorafenib-resistant human MOLM13 cells harboring FLT3 ITD+D835Y mutant at 1 uM after 48 hrs by Annexin V/Sytox Green staining based flow cytometry; format: functional; method in brief: as §2
[14] = tested on: MOLM-13; test: cells; conditions: Homo sapiens
[15] = biological target: Receptor-type tyrosine-protein kinase FLT3 (Homo sapiens, UniProt P36888, N841I); test: Binding affinity to FLT3 N841I mutant (unknown origin)
[16] = Elimination half-life in iv dosed rat; format: ADME, organism-based; conditions: in vivo, read-out: beta t1/2 (converted); method in brief: as §1
[17] = biological target: T2, Receptor-type tyrosine-protein kinase FLT3; test: Inhibition of FLT3 ITD mutant in human MOLM13 cells assessed as inhibition of STAT5 phosphorylation at Tyr694 after 24 hrs; format: cell-based, MOLM-13
[18] = AUC in po dosed CrTac:NCR-Foxn1nu (NCR) nude mouse xenografted with human MOLM13 cells administered qd for 8 days; format: ADME, organism-based, MOLM-13; conditions: in vivo
Method in brief: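 Oral dosing once daily, day 5 to day 13, in NCR nude mice bearing established subcutaneous human MOLM13 AML xenografts, at 25, 50, 75 and 150 mg/kg against a vehicle group. Tumor growth inhibition read on day 14. AUC comes from terminal PK on plasma collected after the final dose.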

[19] = tested on: Mus musculus; test: Toxicity in CrTac:NCR-Foxn1nu (NCR) nude mouse xenografted with human MOLM13 cells assessed as body weight loss at 25 to 150 mg/kg, po administered qd for 8 days; format: organism-based, MOLM-13; set-up: dose 25-150 mg/kg, route oral; conditions: in vivo, 192 h
Method in brief: (§3)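 Body weight tracked throughout the 8-day once-daily oral study in NCR nude mice carrying MOLM13 xenografts. Doses were 25, 50, 75 and 150 mg/kg, with a vehicle control.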

[20] = Volume of distribution at steady state in iv dosed rat; format: ADME, organism-based; conditions: in vivo, read-out: Vdss; method in brief: as §1
[21] = tested on: COLO 205; test: Antiproliferative activity against Rb-positive human COLO205 cells assessed as incorporation of [14C]thymidine into DNA after 72 hrs by beta-plate counting analysis
[22] = Clearance in iv dosed cynomolgus monkey; format: ADME, organism-based, Macaca fascicularis; conditions: in vivo; method in brief: as §1
[23] = tested on: Mus musculus; test: Toxicity in po dosed CrTac:NCR-Foxn1nu (NCR) nude mouse xenografted with human MOLM13 cells administered qd for 8 days; format: organism-based, MOLM-13; conditions: in vivo, 192 h; method in brief: as §3
[24] = biological target: Receptor-type tyrosine-protein kinase FLT3 (Homo sapiens, UniProt P36888, D835Y); test: Binding affinity to FLT3 D835Y mutant (unknown origin)
[25] = Antiproliferative activity against Rb-negative human MDA-MB-436 cells assessed as incorporation of [3H]thymidine into DNA after 72 hrs by beta-plate counting analysis; format: functional

Chain of Cyclin-dependent kinase 1/cyclin B1 (P06493 whole entry): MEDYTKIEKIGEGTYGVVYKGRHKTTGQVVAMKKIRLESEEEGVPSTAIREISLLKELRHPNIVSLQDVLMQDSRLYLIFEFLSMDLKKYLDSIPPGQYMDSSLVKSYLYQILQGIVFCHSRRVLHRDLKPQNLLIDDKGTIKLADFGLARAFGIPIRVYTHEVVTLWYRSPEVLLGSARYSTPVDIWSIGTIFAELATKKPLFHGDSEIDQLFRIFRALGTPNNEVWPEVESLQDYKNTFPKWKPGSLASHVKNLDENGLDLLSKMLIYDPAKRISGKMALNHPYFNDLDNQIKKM
Chain of Cyclin-dependent kinase 1/cyclin B1 (P14635 whole entry, further chain): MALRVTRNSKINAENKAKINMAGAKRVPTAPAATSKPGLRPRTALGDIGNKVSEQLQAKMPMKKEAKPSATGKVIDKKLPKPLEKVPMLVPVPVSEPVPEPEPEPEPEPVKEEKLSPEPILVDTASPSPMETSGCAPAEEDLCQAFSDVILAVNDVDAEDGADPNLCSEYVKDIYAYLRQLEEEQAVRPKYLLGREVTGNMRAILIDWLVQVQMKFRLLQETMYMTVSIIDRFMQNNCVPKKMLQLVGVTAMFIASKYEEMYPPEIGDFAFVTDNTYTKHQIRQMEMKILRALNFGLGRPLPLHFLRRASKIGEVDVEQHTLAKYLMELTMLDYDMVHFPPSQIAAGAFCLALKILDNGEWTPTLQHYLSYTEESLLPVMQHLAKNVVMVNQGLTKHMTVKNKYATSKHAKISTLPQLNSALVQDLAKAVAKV
Chain of Cyclin-dependent kinase 4 (P11802 whole entry): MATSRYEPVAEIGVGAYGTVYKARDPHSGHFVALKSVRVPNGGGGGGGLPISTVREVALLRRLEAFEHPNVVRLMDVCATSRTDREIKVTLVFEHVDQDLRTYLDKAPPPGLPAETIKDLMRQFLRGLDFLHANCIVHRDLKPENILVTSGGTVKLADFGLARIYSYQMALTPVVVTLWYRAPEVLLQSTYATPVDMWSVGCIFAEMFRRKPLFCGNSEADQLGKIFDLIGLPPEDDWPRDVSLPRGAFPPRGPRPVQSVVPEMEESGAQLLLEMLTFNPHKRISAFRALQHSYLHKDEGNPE

For `C[C@H]1CC[C@H](n2c3cnccc3c3cnc(Nc4ccc5c(n4)CCN(C(=O)CO)C5)nc32)CC1`, the IC50 [1] was 52 nM, the IC50 [2] was 2220 nM and the IC50 [3] was 23 nM. It also gave a Kd [4] of 4 nM, a half-life [5] of 4.1 h and an Activity [6] of 82.3%. It also gave a Kd [7] of 4 nM, a Kd [8] of 4 nM and a half-life [9] of 6.6 h. The IC50 [10] was 28 nM, the bioavailability [11] was 100% and the Activity [12] was 23.68%. The Activity [13] was 70.86%, the IC50 [14] was 23 nM and the Kd [15] was 4 nM. The half-life [16] was 5.5 h, the IC50 [17] was 5 nM and the AUC at 192 h [18] was 28 µM·h. For the same molecule, the Activity [19] was 10%, the Vd [20] was 1.8 L/kg and the IC50 [21] was 55 nM. The clearance [22] was 23.7 mL/min/kg, the Activity [23] was “Non-toxic” and the Kd [24] was 1 nM. It also gave an IC50 [25] of 3830 nM.
